Values joined by “and” are separate entries in the source; they are usually repeats but may differ in a detail not shown here. Equal entries are not always repeated.
System: U2OS
Assay: Multiplex assay against U2OS
Assay type: toxicity, cell-based
Settings: human
Outline: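 Tubulin, mitochondrial-mass and membrane-permeability phenotypes are per cents of healthy-nucleus cells. Cells were gated by CellPathfinder machine learning into Hoechst high-intensity objects or normal cells, normal cells into healthy, pyknosed or fragmented nuclei, and pyknosed cells into mitotic or apoptotic. Before that, live cells stained at seeding with Hoechst33342, BioTracker Green Microtubule Cytoskeleton Dye, MitoTracker Red and Annexin V Alexa Fluor 680 were imaged on a CQ1 microscope at 37°C and 5% CO2 after compound addition.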

[1] = 12 h, 1 µM, compound concentration 1 uM
[2] = 12 h, 10 µM, compound concentration 10 uM
[3] = 24 h, 1 µM, compound concentration 1 uM
[4] = 24 h, 10 µM, compound concentration 10 uM
[5] = 48 h, 1 µM, compound concentration 1 uM
[6] = 48 h, 10 µM, compound concentration 10 uM

Cc1cc(C)cc(C(=O)NOCCCCCC(=O)NO)c1
Population Apoptotic (%) [1]: 33.33% and 45.83%
Population Fragmented Nuclei (%) [1]: 2.19% and 1.16%
Population Healthy Nuclei (%) [1]: 82.02% and 84.97%
Population Hoechst High Intensity Objects (%) [1]: 0%
Population Membrane Permeable-Phenotype (%) [1]: 0.53% and 4.08%
Population Mitochondria Different-Phenotype (%) [1]: 0.27% and 4.08%
Population Mitotic Cells (%) [1]: 66.67% and 54.17%
Population Normal (%) [1]: 100%
Population Pyknosed Nuclei (%) [1]: 15.79% and 13.87%
Population Tubulin-Different-Phenotype (%) [1]: 0.8% and 1.36%
Total Cell Count [1]: 456 and 173
Population Apoptotic (%) [2]: 27.78% and 30.23%
Population Fragmented Nuclei (%) [2]: 2.46% and 2.56%
Population Healthy Nuclei (%) [2]: 79.85% and 69.87%
Population Hoechst High Intensity Objects (%) [2]: 0%
Population Membrane Permeable-Phenotype (%) [2]: 1.23% and 4.59%
Population Mitochondria Different-Phenotype (%) [2]: 0.31% and 9.17%
Population Mitotic Cells (%) [2]: 72.22% and 69.77%
Population Normal (%) [2]: 100%
Population Pyknosed Nuclei (%) [2]: 17.69% and 27.56%
Population Tubulin-Different-Phenotype (%) [2]: 2.46% and 1.83%
Total Cell Count [2]: 407 and 156
Population Apoptotic (%) [3]: 42.11% and 38.46%
Population Fragmented Nuclei (%) [3]: 5.65% and 5.61%
Population Healthy Nuclei (%) [3]: 59.88% and 61.22%
Population Hoechst High Intensity Objects (%) [3]: 0%
Population Membrane Permeable-Phenotype (%) [3]: 0.67% and 1.67%
Population Mitochondria Different-Phenotype (%) [3]: 0.34% and 5%
Population Mitotic Cells (%) [3]: 57.89% and 61.54%
Population Normal (%) [3]: 100%
Population Pyknosed Nuclei (%) [3]: 34.48% and 33.16%
Population Tubulin-Different-Phenotype (%) [3]: 3.37% and 1.67%
Total Cell Count [3]: 496 and 196
Population Apoptotic (%) [4]: 36.05% and 42.86%
Population Fragmented Nuclei (%) [4]: 8.75% and 10%
Population Healthy Nuclei (%) [4]: 30.26% and 41.88%
Population Hoechst High Intensity Objects (%) [4]: 0%
Population Membrane Permeable-Phenotype (%) [4]: 0.78% and 10.45%
Population Mitochondria Different-Phenotype (%) [4]: 0% and 4.48%
Population Mitotic Cells (%) [4]: 63.95% and 57.14%
Population Normal (%) [4]: 100%
Population Pyknosed Nuclei (%) [4]: 60.99% and 48.12%
Population Tubulin-Different-Phenotype (%) [4]: 3.12% and 11.94%
Total Cell Count [4]: 423 and 160
Population Apoptotic (%) [5]: 77.2% and 80.52%
Population Fragmented Nuclei (%) [5]: 9.29% and 8.45%
Population Healthy Nuclei (%) [5]: 55.56% and 55.4%
Population Hoechst High Intensity Objects (%) [5]: 0.18% and 0%
Population Membrane Permeable-Phenotype (%) [5]: 4.92% and 7.63%
Population Mitochondria Different-Phenotype (%) [5]: 0.66% and 5.93%
Population Mitotic Cells (%) [5]: 22.8% and 19.48%
Population Normal (%) [5]: 99.82% and 100%
Population Pyknosed Nuclei (%) [5]: 35.15% and 36.15%
Population Tubulin-Different-Phenotype (%) [5]: 6.89% and 8.47%
Total Cell Count [5]: 550 and 213
Population Apoptotic (%) [6]: 79.12% and 92.94%
Population Fragmented Nuclei (%) [6]: 3.39% and 4.58%
Population Healthy Nuclei (%) [6]: 31.59% and 39.87%
Population Hoechst High Intensity Objects (%) [6]: 0%
Population Membrane Permeable-Phenotype (%) [6]: 15.7% and 31.15%
Population Mitochondria Different-Phenotype (%) [6]: 0.83% and 3.28%
Population Mitotic Cells (%) [6]: 20.88% and 7.06%
Population Normal (%) [6]: 100%
Population Pyknosed Nuclei (%) [6]: 65.01% and 55.56%
Population Tubulin-Different-Phenotype (%) [6]: 44.63% and 32.79%
Total Cell Count [6]: 383 and 153

From ChEMBL document CHEMBL5724801, “EUbOPEN Chemogenomics Library - Multiplex” (2024)
